ERp5 block: ERp5 (human) disulfide isomerase inhibition; Q15084; ERp5 insulin aggregation, absorbance 650 nm, 90 min; inhibition, % at 9.99 µM; 350,000 tested, 0.05% active; AID 651711;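 active means mean replicate inhibition above about 25%, with every replicate also reaching it, limit read from the data, passing the limit was not always enough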
PDI turbidity: blocks human protein disulfide isomerase activity. PDI insulin aggregation turbidity, A650, 90 min. inhibition, % at 10 µM. 350,000 tested, 0.052% active;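 active means mean inhibition across replicates of 30% or more, whatever share of single replicates reach that level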
Target sequence (P07237 whole entry, looked up): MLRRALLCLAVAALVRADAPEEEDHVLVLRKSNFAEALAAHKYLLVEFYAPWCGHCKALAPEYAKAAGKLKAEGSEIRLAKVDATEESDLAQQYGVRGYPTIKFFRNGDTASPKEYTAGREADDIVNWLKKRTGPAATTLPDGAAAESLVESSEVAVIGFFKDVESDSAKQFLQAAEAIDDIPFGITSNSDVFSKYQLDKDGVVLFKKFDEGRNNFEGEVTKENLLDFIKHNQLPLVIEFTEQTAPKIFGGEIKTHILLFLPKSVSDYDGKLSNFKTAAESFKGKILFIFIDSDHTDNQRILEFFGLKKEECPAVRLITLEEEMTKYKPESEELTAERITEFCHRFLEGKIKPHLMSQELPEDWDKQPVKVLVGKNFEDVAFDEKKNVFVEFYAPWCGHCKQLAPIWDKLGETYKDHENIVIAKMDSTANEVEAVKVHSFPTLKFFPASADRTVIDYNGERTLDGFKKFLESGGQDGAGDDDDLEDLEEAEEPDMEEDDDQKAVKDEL
RAD54 inh: inhibitors of human RAD54 branch migration; RAD54 Holliday junction branch migration, FAM/BHQ fluorescence; AID 602329; 360,000 tested, 0.14% active; Q92698; inhibition, % at 10.4 µM;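 active means mean normalized replicate activity at least 40 and at least half of replicates scoring 40 or more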;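 further: 0% = median of neutral control wells and 100% = median of positive control wells; inhibitors cause a drop in the FAM fluorescence signal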
PglD inh: PglD (C. jejuni) enzyme inhibition; purified PglD enzyme, DTNB colorimetric CoA detection; AID 602405; inhibition, % at 12.5 µM; 360,000 tested, 0.098% active; in the data active means inhibition above about 16%, passing the limit was not always enough
S100A4 inh HTS: blocks human S100A4 binding to myosin IIA peptide; 360,000 tested, 0.14% active; AID 652163; inhibition, % at 10.7 µM; S100A4/TAMRA-MyoIIA peptide fluorescence polarization; P26447;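 active means mean inhibition of at least 70% across replicates, with every replicate also reaching that level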
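assay system = human S100A4 monomer with TAMRA-labelled myosin IIA peptide | also added = labelled myosin peptide probe, 5 nM | incubation = 5 min between mix addition and reading | control set = DMSO and TFP controls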
FN deposition inh: fibronectin deposition inhibition; 350,000 tested, 0.086% active; inhibition, % at 12.6 µM; AH1F fibroblasts, Alexa488-fibronectin deposition fluorescence, overnight;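 active means mean inhibition across replicates of 30% or more, regardless of how many single replicates reach that level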;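 further: positive control wells lacked labelled fibronectin entirely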
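Material: AH1F fibroblast monolayer depositing Alexa488-labelled fibronectin into matrix | Input: 10000 AH1F cells/well | Medium: DMEM plus 2% serum, read in PBS | Reagent: Alexa488-fibronectin, 24 nM final in well | Compound dosing: One dose per compound, pinned | Schedule: 1 h adhesion, overnight exposure | Measured by: Fluorescence at 485 nm excitation, 525 nm emission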
Active calls of the source: *; u = inconclusive; x = no result given; + = active, no number. Shown are actives, neighbours in structure and some others; about 0.44% of the full set was active somewhere.

SMILES | ERp5 block | PDI turbidity | RAD54 inh | PglD inh | S100A4 inh HTS | FN deposition inh
CN1C(=O)c2cc(NC(=O)c3ccc(F)c(F)c3)ccc2OC[C@H]2O[C@@H](CC(=O)O)CC[C@H]21 | x | x | -2.5 | 1.9 | x | -27.8
O=C1C(=O)c2cccnc2-c2ncccc21 | 5.7 | x | x | x | -1.9 | 44.9*
COc1cccc(NC(=O)N[C@@H]2C=C[C@@H](CC(=O)N3CCN(C)CC3)O[C@@H]2CO)c1 | -1.6 | x | x | x | 86.1* | x
C[C@H]1COCn2nncc2CCCC(=O)N1 | x | x | x | x | x | 2.2
CCOC(=O)c1cnc2c(Cl)cccc2c1NCCN1CCOCC1 | 0.8 | 22.2 | x | x | 0.6 | -1.9
O=C1O[C@@H](c2ccccc2)[C@@H](c2ccccc2)N2[C@@H](c3ccc(OCCO)cc3)[C@]3(C(=O)Nc4ccccc43)[C@@H](C(=O)Nc3nc4ccccc4s3)[C@H]12 | -3.4 | x | x | x | 3.6 | x
Cc1cc(NCCN2CCOCC2)n2c(nc3ccccc32)c1C#N | x | -5.1 | 6.6 | -2.4 | x | 2.7
COc1ccc(NC(=O)Nc2ccc3c(c2)[C@@H]2C[C@@H](CC(=O)NCCc4ccccc4)O[C@@H](CO)[C@@H]2O3)cc1 | 3.3 | x | -13.1 | -0.5 | -0.4 | x
CC(C(=O)N1CCCC1)N(c1ccccc1)S(C)(=O)=O (stereo unspecified) | 3.6 | -7.4 | -8.5 | 2.7 | 1.5 | -7.2
CC1=CC(=O)[C@@H](O)[C@@H](c2ccccc2Br)N1C | 3.8 | 1.7 | -2.7 | -0.3 | -2.5 | +
C[C@@H]1CN([C@H](C)CO)C(=O)c2cc(C#CCN(C)C)cnc2O[C@H]1CN(C)Cc1cccc(F)c1 | 56.7* | x | -1.0 | 1.6 | 2.3 | 8.5
C[C@@H]1CCCCO[C@@H](CN(C)C(=O)CCCN(C)C)[C@H](C)CN([C@@H](C)CO)C(=O)c2cc(NC(=O)Nc3ccc(F)cc3)ccc2O1 | u | x | 8.9 | -2.2 | 11.5 | x
CCCc1cc(C(=O)OC)c(NC(=O)CCC(=O)O)s1 | -2.1 | -9.9 | x | x | 1.6 | 33.1*
Cc1ccc(-n2c(-c3ccc(Br)cc3)c[n+]3c2CCc2ccc4cccnc4c2-3)cc1 | x | -8.1 | 88.1* | -1.8 | x | -4.1
CN1C(=O)NC(c2ccccc2)C2=C1CN(c1cccc(C(F)(F)F)c1)C2=O (stereo unspecified) | x | 30.6* | 0.9 | 3.1 | x | 11.3
Cc1cc(C)c([C@@H]2C[C@H]3CN(C4CCCC4)C(=O)[C@]34CCCN24)c(-n2cccn2)c1 | 1.9 | 15.0 | 2.2 | 7.2 | 0.4 | 38.5*
C=CC(=O)Nc1cccc(N(C)c2ccnc(Nc3ccc(N4CCN(C)CC4)cc3)n2)c1 | x | 14.8 | 81.5* | -0.6 | x | x
O=[N+]([O-])c1ccc(S(=O)Cc2ccccc2)c([N+](=O)[O-])c1 (stereo unspecified) | 4.3 | 6.9 | x | x | -1.2 | 36.7*
CC(C)(C)c1ccc(OCCCNCc2ccccc2)cc1 | x | -7.5 | x | x | x | 3.8
CC1O[C@@H](OCC2O[C@@H](Oc3cc(O)c4c(c3)OC(c3ccc(O)cc3)CC4=O)[C@H](O)[C@@H](O)[C@@H]2O)[C@H](O)[C@H](O)[C@H]1O (stereo partly specified) | 3.6 | x | 0.2 | -2.5 | -1.9 | x
CCCCN(C(=O)C1=CC=CN2CCS(=O)(=O)N=C12)c1ccccc1 | 1.0 | 36.6* | -5.4 | -4.6 | 7.5 | -5.4
CCN(CC(=O)Nc1ccc2c(c1)OCCO2)C(=O)CC1CCCC1 | x | 32.9* | -10.1 | -1.4 | x | 1.5
O=C(NNC(=O)c1ccc2ccccc2c1)Nc1ccc(F)cc1 | 26.0* | 3.7 | 16.1 | -6.9 | 9.5 | -8.2
COc1ccc(S(=O)(=O)NCC(c2ccc(F)cc2)N2CCOCC2)cc1Br (stereo unspecified) | -1.1 | 30.5* | -0.8 | 1.6 | -7.4 | 2.0
CCC1(CC)NC(=O)N(CC(=O)OC(C)C(=O)Nc2ccc(NC(C)=O)cc2)C1=O (stereo unspecified) | 28.2* | -0.3 | -4.6 | 10.1 | 0.4 | 6.8
c1ccc2[nH]c(SCc3cn4cccnc4n3)nc2c1 | x | 1.3 | x | x | x | 31.2*
CC(=O)C1=C(O)C(=O)N(CCc2c[nH]c3ccccc23)C1c1ccc(O)cc1 (stereo unspecified) | x | 46.4* | x | x | x | 2.0
Fc1ccc(-c2nc3ccncc3[nH]2)cc1 | x | -2.2 | -7.1 | 8.7 | x | -15.2
Cc1nc(NC2=NCN(Cc3cccnc3)CN2)nc2ccccc12 | x | -62.2 | 6.0 | -4.7 | x | 7.9
